Active and inactive are the calls of the source. No cut-off for these calls is given here.
Legend:
[1] = AUC (0 to 480 min) in mouse prostate at 23 umol/kg, ip administered as bolus by LC-MS analysis; format: ADME, organism-based, Prostate gland; design: dose 23 umol/kg, time < 8 hr, route intraperitoneal; conditions: in vivo, 8 h
Summary of the method: (§1)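 Male adult mice (25 ± 5 g) given a single i.p. bolus at 23 µmol/kg. The dosing solution was 1.36 mM in 10% (v/v) DMSO, 20% (w/v) hydroxypropyl-β-cyclodextrin and 0.9% NaCl. Animals were decapitated at seven time points from 10 to 480 min. Plasma and tissues were acetonitrile-precipitated with repaglinide internal standard and analysed by LC-MS. Parameters were derived from concentration–time data, mean ± SEM (n=3).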

[2] = AUC (0 to 480 min) in mouse kidney at 23 umol/kg, ip administered as bolus by LC-MS analysis; format: ADME, organism-based; design: time < 8 hr, dose 23 umol/kg, route intraperitoneal; conditions: in vivo, 8 h; summary of the method: as §1
MCF7 [3] = assay: Antiproliferative activity against human MCF7 cells assessed as reduction in cell viability at 100 measured after 48 hrs by resazurin dye-based fluorimetric analysis; format: functional
Summary of the method: (§2)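 MCF-7 cells were seeded at 2 × 10^4 cells/well on collagen-coated plates and treated one day later. Agents were given alone or combined (25 or 100 µM with 100 µM partner drug) in growth medium for 3 days. Viability was read daily by resazurin fluorescence (ex 560/em 590 nm) and expressed relative to untreated controls.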

[4] = target: T1, Large neutral amino acids transporter small subunit 1 (Homo sapiens, UniProt Q01650); assay: Inhibition of LAT1 in human MCF7 cells assessed as potentiation of bestatin-induced antiproliferative activity by measuring reduction in cell viability at 25 uM measured after 48 hrs by resazurin dye-based fluorimetric analysis
T1 sequence (Q01650 whole entry): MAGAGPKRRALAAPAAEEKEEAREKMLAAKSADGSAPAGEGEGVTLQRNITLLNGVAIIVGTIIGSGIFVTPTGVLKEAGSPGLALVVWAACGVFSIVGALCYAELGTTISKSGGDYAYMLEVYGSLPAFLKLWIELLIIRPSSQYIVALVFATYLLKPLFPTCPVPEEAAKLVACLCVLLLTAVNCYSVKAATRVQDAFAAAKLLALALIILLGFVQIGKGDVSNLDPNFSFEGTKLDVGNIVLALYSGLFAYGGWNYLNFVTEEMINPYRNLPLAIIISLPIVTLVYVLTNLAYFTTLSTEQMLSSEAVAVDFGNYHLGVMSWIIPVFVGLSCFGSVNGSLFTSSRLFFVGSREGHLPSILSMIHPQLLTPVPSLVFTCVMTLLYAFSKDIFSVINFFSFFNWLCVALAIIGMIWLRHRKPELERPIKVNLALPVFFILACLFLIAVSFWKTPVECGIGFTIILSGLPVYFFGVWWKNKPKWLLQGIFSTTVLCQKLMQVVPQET
Summary of the method: (§3)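 MCF-7 cells seeded 2 × 10^4/well on collagen-coated plates, treated one day later in growth medium with inhibitor (25 or 100 µM) plus bestatin or cisplatin (100 µM) for up to 3 days. Viability read daily by resazurin fluorescence (ex 560/em 590 nm). Viability is treated relative to untreated control. Mean ± SD, n=3.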

[5] = Unbound AUC (0 to 480 mins) in mouse kidney at 23 umol/kg, ip administered as bolus by LC-MS analysis; format: ADME, organism-based; conditions: in vivo
Summary of the method: (§4)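 Male mice (25 ± 5 g) dosed i.p. as a bolus at 23 µmol/kg in DMSO/hydroxypropyl-β-cyclodextrin/saline vehicle, sampled at time points 10–480 min; plasma and tissue homogenates (1:3 water) analysed by LC-MS. […] Mean ± SEM.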

[6] = Unbound AUC (0 to 480 mins) in mouse heart at 23 umol/kg, ip administered as bolus by LC-MS analysis; format: ADME, organism-based; conditions: in vivo; summary of the method: as §4
[7] = target: T1, Large neutral amino acids transporter small subunit 1; assay: Inhibition of LAT1 in human MCF7 cells assessed as potentiation of cisplatin-induced antiproliferative activity by measuring reduction in cell viability at 100 uM measured after 72 hrs by resazurin dye-based fluorimetric analysis; summary of the method: as §3
[8] = AUC (0 to 480 min) in mouse brain at 23 umol/kg, ip administered as bolus by LC-MS analysis; format: ADME, organism-based; design: time < 8 hr, dose 23 umol/kg, route intraperitoneal; conditions: in vivo, 8 h; summary of the method: as §1
[9] = Ratio of IC50 for human MCF7 cells to IC50 for [14C]-L-leucine uptake at LAT1 in human MCF7 cells
[10] = target: T1, Large neutral amino acids transporter small subunit 1; assay: Inhibition of LAT1 in human MCF7 cells assessed as potentiation of bestatin-induced antiproliferative activity by measuring reduction in cell viability at 25 uM measured after 24 hrs by resazurin dye-based fluorimetric analysis; summary of the method: as §3
[11] = target: T1, Large neutral amino acids transporter small subunit 1; assay: Binding affinity to LAT1 in human MCF7 cells at 100 uM after 30 mins by HPLC analysis; format: cell-based
Summary of the method: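 MCF-7 cells given 25-400 µM compound in pre-warmed HBSS (pH 7.4) at 37 °C for 30 min, washed three times with ice-cold HBSS, lysed in 0.1 M NaOH. Lysate quantified by HPLC-UV against a standard curve spiked into cell lysate. Amount normalised to protein (Bio-Rad assay, nmol/mg protein). n=3.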

MCF7 [12] = assay: Antiproliferative activity against human MCF7 cells assessed as reduction in cell viability at 100 measured after 24 hrs by resazurin dye-based fluorimetric analysis; format: functional; summary of the method: as §2
[13] = fCmax in mouse kidney at 23 umol/kg, ip administered as bolus by LC-MS analysis; format: ADME, organism-based; conditions: in vivo; summary of the method: as §4
[14] = Fraction unbound in mouse kidney at 23 umol/kg, ip administered as bolus by LC-MS analysis; format: ADME, organism-based
Summary of the method: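 Unbound fraction was measured by equilibrium dialysis at 100 µM in mouse plasma and in brain, liver, kidney, heart and prostate homogenates.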

[15] = Tmax in mouse liver at 23 umol/kg, ip administered as bolus by LC-MS analysis; format: ADME, organism-based
Summary of the method: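 Adult male mice (25 ± 5 g) given a single i.p. bolus of 23 µmol/kg, dosing solution 1.36 mM in 10% (v/v) DMSO, 20% (w/v) hydroxypropyl-β-cyclodextrin, 0.9% NaCl in water. Decapitation at time points 10–480 min; plasma, brain, liver, prostate, kidney, heart collected. Acetonitrile precipitation with repaglinide internal standard, LC-MS (ESI positive). tmax and t½β taken from concentration-time data; mean ± SEM, n=3.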

[16] = Cmax in mouse prostate at 23 umol/kg, ip administered as bolus by LC-MS analysis; format: ADME, organism-based, Prostate gland; design: dose 23 umol/kg, route intraperitoneal; conditions: in vivo; summary of the method: as §1
Mus musculus = assay: Binding affinity to LAT1 in mouse brain assessed as inhibition of [14C]-L-leucine uptake at 23 umol/kg, ip measured 180 mins post perfusion with [14C]-L-leucine; format: functional; conditions: 3 h
Summary of the method: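 Mice under ketamine/xylazine anaesthesia had the right common carotid artery cannulated. Brains were perfused at 37 °C, 2.5 mL/min, for 30 s with 0.157 µM [14C]-L-leucine, then 2 s with analyte-free buffer at 4 °C. Perfusion took place 10 or 180 min after 23 µmol/kg i.p. dosing.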

[17] = target: T1, Large neutral amino acids transporter small subunit 1; assay: Competitive binding to LAT1 in human MCF7 cells at 100 uM after 30 mins in presence of OATP 1B1/1B3 inhibitor rifampicin by HPLC analysis; format: cell-based
Summary of the method: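 MCF-7 cells incubated 30 min at 37 °C in HBSS (pH 7.4) holding 100 µM test compound plus 500 µM competitor. Cells washed three times with ice-cold HBSS and lysed in 0.1 M NaOH. Cell-associated compound measured by HPLC against a lysate-spiked standard curve and normalised to protein. Mean ± SD, n=3.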

MCF7 [18] = assay: Antiproliferative activity against human MCF7 cells assessed as reduction in cell viability at 100 measured after 72 hrs by resazurin dye-based fluorimetric analysis; format: functional; summary of the method: as §2

AUC [1]: 1275 nmol/g/min
AUC [2]: 1426 nmol/g/min
fAUC [5]: 23.7 nmol/g/min
fAUC [6]: 4 nmol/g/min
AUC [8]: 11 nmol/g/min
Activity [11]: Active
fCmax [13]: 0.37 nmol/g
fraction unbound [14]: 0.0166
Tmax [15]: 10 min
Cmax [16]: 24.1 nmol/g
Activity [17]: Active
Structure (SMILES): CNC(=O)COc1ccc(-c2c(C#N)c(NC(=O)c3cccc(C[C@H](N)C(=O)O)c3)n3c(nc4ccccc43)c2C#N)cc1
Activity (MCF7 [3]): 14.8%
Activity [4]: 40.5%
Activity [7]: 81.9%
Ratio IC50 [9]: 6.9
Activity [10]: 24.7%
Activity (MCF7 [12]): 22.9%
inhibition in vivo at 23 µmol/kg (Mus musculus): 14%
Activity (MCF7 [18]): 47.7%
